The format of data set [1] is physicochemical. In a few lines:
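Capacity factors from analytical reversed-phase HPLC retention times (diphenyl column; 0.1% TFA water/acetonitrile; linear 20–100% B over 40 min, 20 min re-equilibration). […] Linear logD–retention correlation gave calculated logD.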

The nature of data set [2]: Mouse pain assay following i.p. administration. It is filed as in vivo. The following applies: unpublished results of the authors.
Data set [3] concerns 6 Hz corneal stimulation limbic seizure. Particulars: cited from earlier work; for Anticonvulsant activity, mice protected/tested, 15' / Anticonvulsant activity, mice protected/tested, 30' / Anticonvulsant activity, mice protected/tested, 1h / Anticonvulsant activity, mice protected/tested, 2h / Anticonvulsant activity, mice protected/tested, 4h: 6 Hz, 32 mA, 4 mg/kg i.p.; for Anticonvulsant activity, mice protected/tested, 15': 15 min after administration; for Anticonvulsant activity, mice protected/tested, 30': 30 min after administration; for Anticonvulsant activity, mice protected/tested, 1h: 1 h after administration; for Anticonvulsant activity, mice protected/tested, 2h: 2 h after administration; for Anticonvulsant activity, mice protected/tested, 4h: 4 h after administration.

The conditions of data set [4]: CD, in the presence of 50% v/v 2,2,2-trifluoroethanol; cited from earlier work.
The test system of another data set is human serum albumin. The following applies: higher affinity of C8 versus C14; cited from earlier work.
The conditions of data set [5]: buffered 25% rat blood serum, 37 °C; cited from earlier work.

For orientation: chromatographic logD means lipophilicity estimated from chromatographic retention. A lower chromatographic logD goes with lower lipophilicity. On to `CCCCCCCC(=O)NCCCC[C@H](NC(=O)[C@H](CCCCN)NC(=O)[C@H](CCCCN)NC(=O)[C@@H]1CCCN1C(=O)CNC(=O)[C@H](CC(C)C)NC(=O)[C@H](CC(C)C)NC(=O)[C@H](Cc1ccc(O)cc1)NC(=O)CNC(=O)[C@H](C)NC(=O)[C@H](CO)NC(=O)[C@H](CC(N)=O)NC(=O)[C@H](CC(C)C)NC(=O)[C@@H](NC(=O)[C@H](Cc1c[nH]c2ccccc12)NC(=O)CNC)[C@@H](C)O)C(=O)N[C@@H](CCCCN)C(N)=O` [Gal-B2-C8], for which the chromatographic logD in data set [1] was 0.78.

In turn, `CCCCCCCCCCCCCCCCCC(=O)NCCCC[C@H](NC(=O)[C@H](CCCCN)NC(=O)[C@H](CCCCN)NC(=O)[C@@H]1CCCN1C(=O)CNC(=O)[C@H](CC(C)C)NC(=O)[C@H](CC(C)C)NC(=O)[C@H](Cc1ccc(O)cc1)NC(=O)CNC(=O)[C@H](C)NC(=O)[C@H](CO)NC(=O)[C@H](CC(N)=O)NC(=O)[C@H](CC(C)C)NC(=O)[C@@H](NC(=O)[C@H](Cc1c[nH]c2ccccc12)NC(=O)CNC)[C@@H](C)O)C(=O)N[C@@H](CCCCN)C(N)=O` [Gal-B2-C18] yielded a chromatographic logD in data set [1] of 1.35.

`CCCCCCCCCCCCCCCC(=O)NCCCC[C@H](NC(=O)[C@H](CCCCN)NC(=O)[C@H](CCCCN)NC(=O)[C@@H]1CCCN1C(=O)CNC(=O)[C@H](CC(C)C)NC(=O)[C@H](CC(C)C)NC(=O)[C@H](Cc1ccc(O)cc1)NC(=O)CNC(=O)[C@H](C)NC(=O)[C@H](CO)NC(=O)[C@H](CC(N)=O)NC(=O)[C@H](CC(C)C)NC(=O)[C@@H](NC(=O)[C@H](Cc1c[nH]c2ccccc12)NC(=O)CNC)[C@@H](C)O)C(=O)N[C@@H](CCCCN)C(N)=O` [Gal-B2]: the analgesic activity entry in data set [2] is given as “comparable analgesic activities”. In data set [3], the “Anticonvulsant activity, mice protected/tested, 15'” value was 3/4; the “Anticonvulsant activity, mice protected/tested, 30'” value is 4/4; the “Anticonvulsant activity, mice protected/tested, 1h” value was 4/4; the “Anticonvulsant activity, mice protected/tested, 2h” value is reported as 4/4. Besides, the “Anticonvulsant activity, mice protected/tested, 4h” value in data set [3] is listed as 0/4. Further, the “anticonvulsant ED50” value in data set [3] (i.p., 6 Hz pharmacoresistant model of epilepsy) is listed as 0.8 mg/kg. In data set [4], the α-helix content is given as 23%.

For `CCCCCCCC(=O)O` [octanoic acid], in the data set on human serum albumin, the “affinity to human serum albumin compared to the C14 (myristic acid)” value is given as 11 fold.

“(Sar)WTLNSAGYLLGPKKKK [Gal-(K)4, reference compound]”: in data set [3], the “Anticonvulsant activity, mice protected/tested, 15'” value is recorded as 0/4; the “Anticonvulsant activity, mice protected/tested, 30'” value is recorded as 3/4; the “Anticonvulsant activity, mice protected/tested, 1h” value is given as 1/3; the “Anticonvulsant activity, mice protected/tested, 2h” value is given as 0/3. Moreover, the “Anticonvulsant activity, mice protected/tested, 4h” value in data set [3] is listed as 0/4. Besides, in data set [4], the α-helix content is on record as 14%.

In the case of Gal(1-16): unmodified Gal(1-16) analog, the “half-time in 25% rat serum” value in data set [5] was 7.8 min.

The record behind these values is paper PMC2765488 (Journal of medicinal chemistry, 2009).
